In ChEMBL document CHEMBL1122955, “Synthesis and dihydropteridine reductase inhibitory effects of potential metabolites of the neurotoxin 1-methyl-4-phenyl-1,2,3,6-tetrahydropyridine” (J Med Chem, 1985):
pIC50, pKi: −log10 of the molar value.

Experiments:
[1] = target: T1, Dihydropteridine reductase (Homo sapiens, UniProt P09417); experiment: Inhibitory activity against human liver Dihydropteridine reductase (DHPR); settings: read-out: I50
T1 sequence (P09417 whole entry): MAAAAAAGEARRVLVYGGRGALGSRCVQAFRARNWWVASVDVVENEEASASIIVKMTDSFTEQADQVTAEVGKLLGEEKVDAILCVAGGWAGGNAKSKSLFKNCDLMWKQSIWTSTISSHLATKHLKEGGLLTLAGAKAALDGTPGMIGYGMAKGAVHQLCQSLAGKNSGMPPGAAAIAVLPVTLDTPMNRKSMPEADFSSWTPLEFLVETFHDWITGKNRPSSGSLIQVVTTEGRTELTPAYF
Procedure, shortened: (§1)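 DHPR from human liver (6 mU, 60 ng protein) or rat striatal synaptosomes (6.5 mU, 75 μg twice-washed P₂ protein), preincubated 10 min at 25 °C with at least six inhibitor concentrations. Residual activity measured with 50 μM qDMPH₂ and 50 μM NADH by decrease in NADH absorbance at 340 nm; I₅₀ = concentration giving 50% inhibition.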

[2] = target: T2, Dihydropteridine reductase (Rattus norvegicus, UniProt P11348); experiment: Inhibitory activity against rat striatal synaptosomes Dihydropteridine reductase (DHPR); type: subcellular, Brain; settings: read-out: I50; procedure, shortened: as §1
T2 sequence (P11348 whole entry): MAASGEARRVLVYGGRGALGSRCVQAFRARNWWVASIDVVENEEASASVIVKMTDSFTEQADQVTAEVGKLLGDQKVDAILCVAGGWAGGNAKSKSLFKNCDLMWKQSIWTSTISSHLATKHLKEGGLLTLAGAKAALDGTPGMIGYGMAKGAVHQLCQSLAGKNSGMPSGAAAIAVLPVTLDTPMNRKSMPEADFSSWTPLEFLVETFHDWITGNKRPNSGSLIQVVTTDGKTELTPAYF

[3] = target: T1, Dihydropteridine reductase; experiment: Noncompetitive Iinhibitory activity against human liver DHPR enzyme
[4] = target: T2, Dihydropteridine reductase; experiment: Noncompetitive Inhibitory activity against rat striatal synaptosomal DHPR enzyme
[5] = target: T2, Dihydropteridine reductase; experiment: Inhibitory activity against rat striatal synaptosomes […] using 10 uM qBH2 and 50 uM NADH assays; type: subcellular, Brain; settings: read-out: I50
Procedure, shortened: (§2)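 Human liver or rat striatal synaptosomal DHPR, preincubated 10 min at 25 °C with inhibitor. Activity then assayed using natural substrate (6R)-dihydrobiopterin (qBH₂) at 10 μM with 50 μM NADH, followed as NADH absorbance decrease at 340 nm, to give 50% inhibitory concentrations.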

[6] = target: T1, Dihydropteridine reductase; experiment: Inhibitory activity against human liver Dihydropteridine reductase enzyme using 10 uM qBH2 and 50 uM NADH assays; settings: read-out: I50; procedure, shortened: as §2
[7] = target: T1, Dihydropteridine reductase; experiment: Inhibitory activity against human liver Dihydropteridine reductase using 10 uM qBH2 and 50 uM NADH assays; settings: read-out: I50; procedure, shortened: as §2

Row | Structure (SMILES) | pIC50 [1] | pIC50 [2] | other results
1 | Clc1ccc(C2=CCNCC2)cc1 | 2.47 | 2.40 | –
2 | C[n+]1ccc(-c2ccccc2)cc1 [listing 1 of 2 here] | 2.25 | 2.47 | –
3 | Oc1ccc(C2=CCNCC2)cc1O | 5.44 | 5.72 | –
4 | C=CC[n+]1ccc(-c2ccccc2)cc1 | 2.03 | 2.13 | –
5 | COc1ccc(C2=CCN(C(C)=O)CC2)cc1OC | 2.96 | 2.64 | –
6 | COc1cc(C2=CCNCC2)ccc1O | 5.14 | – | –
7 | CC(=O)N1CCC(c2ccc(O)c(O)c2)CC1 | 5.28 | 5.51 | –
8 | COc1cc(C2CCN(C(C)=O)CC2)ccc1O | 4.57 | 5.36 | –
9 | Oc1ccc(C2=CCNCC2)cc1 | 5.23 | 5.47 | –
10 | C[n+]1ccc(-c2ccccc2)cc1 [listing 2 of 2 here] | 2.00 | 1.92 | –
11 | CN1CC=C(c2ccc(O)cc2)CC1 | 5.52 | 5.59 | pKi [3]: 5.55
12 | c1ccc(-c2ccncc2)cc1 | 2.62 | 2.72 | –
13 | COc1cc(C2CCN(C)CC2)ccc1O | 4.72 | 4.70 | –
14 | C[n+]1ccc(-c2ccc(O)c(O)c2)cc1 | 6.20 | 5.80 | pKi [4]: 5.72
15 | COc1ccc(-c2ccncc2)cc1OC | 2.28 | 2.70 | –
16 | Oc1ccc(-c2ccncc2)cc1O | 6.42 | 6.55 | –
17 | Oc1ccc(C2CCNCC2)cc1O | 4.36 | 4.42 | –
18 | COc1cc(C2=CCN(C(C)=O)CC2)ccc1O | 5.30 | 4.04 | –
19 | CN1CC=C(c2ccccc2)CC1 | 2.52 | 2.34 | pIC50 [5]: 2.08; pIC50 [6]: 2.14
20 | CN1CCC(c2ccc(O)c(O)c2)CC1 | 4.38 | 4.22 | pKi [4]: 4.13
21 | COc1cc(C2=CCN(C)CC2)ccc1O | 5.03 | 5.24 | –
22 | CN1CC=C(c2ccc(O)c(O)c2)CC1 | 5.47 | 5.60 | pIC50 [7]: 5.85; pIC50 [5]: 5.92; pKi [4]: 5.48
23 | CC(=O)N1CC=C(c2ccc(O)c(O)c2)CC1 | 6.55 | 6.60 | –
24 | CN1CC=C(c2ccc(Cl)cc2)CC1 | 2.57 | 2.19 | –
25 | C1=C(c2ccccc2)CCNC1 | 1.92 | 2.18 | –
26 | CN1CCC(c2ccccc2)CC1 | 1.64 | 1.92 | –
